In PMC6055826 (Chemistry (Weinheim an Der Bergstrasse, Germany), 2018):

Key:
[1] = Metabolic stability assay, pooled rat liver microsomes; type: in vitro ADME; settings: predicted maximum oral bioavailability
Procedure, shortened: (§1)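 Metabolic stability measured in vitro in pooled liver microsomes (human, rat or mouse) or freshly harvested rat hepatocytes.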

[2] = logD by reversed-phase HPLC; type: physicochemical; settings: pH 7.5
[3] = Metabolic stability assay, pooled human liver microsomes; type: in vitro ADME; settings: predicted maximum oral bioavailability
Procedure, shortened: as §1

[4] = Bidirectional Caco2 permeability assay, 24-well format; type: in vitro ADME; settings: human, Caco-2
Procedure, shortened: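 Caco-2 monolayers run bidirectionally in a 24-well format, measuring apparent permeability both apical-to-basolateral (A-B) and basolateral-to-apical (B-A). Efflux ratio calculated as Papp B-A divided by Papp A-B.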

Hydrolytic stability = type: physicochemical; settings: for Recovery [%] (pH): 24 hours with stirring
Procedure, shortened: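 Test compound stirred for 24 hours in buffer at each of three pH values: pH 1 in HCl buffer, pH 7 in phosphate-buffered saline, and pH 10 in sodium borate buffer. Stability expressed as recovery of test compound.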

[5] = test system: freshly harvested rat hepatocytes (rHep); assay: Metabolic stability assay, freshly harvested rat hepatocytes; type: in vitro ADME; settings: predicted maximum oral bioavailability
Procedure, shortened: as §1

[6] = Metabolic stability assay, pooled mouse liver microsomes; type: in vitro ADME; settings: predicted maximum oral bioavailability
Procedure, shortened: as §1

[7] = pH 7 (phosphate-buffered saline)

Row | Compound | F max (h/r/m)-LMs [%] [1] [%] | chromatographic logD [2] | F max (h/r/m)-LMs [%] ([3]; listed as C00021) | Papp A→B [4] [×10⁻⁶ cm/s] | efflux ratio [4] | Recovery [%] (pH) (Hydrolytic stability; pH 1 (HCl buffer)) | Recovery [%] (pH) (Hydrolytic stability; [7]) | Recovery [%] (pH) (Hydrolytic stability; pH 10 (sodium borate buffer)) | F max rHep [%] [5] [%] | F max (h/r/m)-LMs [%] [6] [%] | F max (h/r/m)-LMs [%] [3] [%] | hydrolytic stability (in words) (Hydrolytic stability; after 24 hours with stirring at pH 1, 7 and 10) | F max (h/r/m)-LMs [%] ([3]; listed as C00015)
1 | O=S(=Nc1cccc(F)c1)(c1ccccc1)N1CCCCC1 (centres unmarked) [2 bc] | 0.5 | 4.3 | 8.3 | 25.2 | 0.45 | 100 (1) 100 (7) 100 (10) % | 100 (1) 100 (7) 100 (10) % | 100 (1) 100 (7) 100 (10) % | 2.1 | 16 |  |  | 
2 | CN=S(=O)(c1ccccc1)N1CCCCC1 (centres unmarked) [2 cm] | 18 | 2.4 |  | 40.4 | 0.57 | 100 (1) 100 (7) 100 (10) % | 100 (1) 100 (7) 100 (10) % | 100 (1) 100 (7) 100 (10) % | 19 | 47 | 84 |  | 
3 | O=S(=NC(F)(F)F)(c1ccccc1)N1CCCCC1 (centres unmarked) [2 cs, 1‐[S‐Phenyl‐N‐(trifluoromethyl)sulfonimidoyl]piperidine] | 10 | 3.7 |  | 19.2 | 0.7 | 56% | 100% | 91% | 6.8 | 9.3 | 19 | signs of hydrolysis at pH 1 and 10 | 
4 | CS(=O)(=O)N=S(=O)(c1ccccc1)N1CCCCC1 (centres unmarked) [2 ea, N‐[Oxo(phenyl)(piperidin‐1‐yl)‐λ^6‐sulfanylidene]methanesulfonamide] | 33 | 2 |  | 36.3 | 0.67 | 100 (1) 100 (7) 100 (10) % | 100 (1) 100 (7) 100 (10) % | 100 (1) 100 (7) 100 (10) % | 20 | 83 |  |  | 100
